The values below come from ChEMBL document CHEMBL4130352, “Ciprofloxacin-nitroxide hybrids with potential for biofilm control” (Eur J Med Chem, 2017).

In one series the test system is RD. Nature of the series: Cytotoxicity against human RD cells assessed as reduction in cell viability at 5 to 40 uM after 24 hrs by LDH release assay. In kind it is cell-based. The method in brief:
(§1)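 HEK 293 and RD cells were grown in DMEM with 10% FBS at 37°C, 5% CO2, and seeded the day before at 50,000 (HEK 293) or 20,000 (RD) cells per well. Compounds (5 mM DMSO stock) were added at 5–40 μM for 24 h, with 0.8% DMSO in all wells. LDH release was normalised to untreated cells and 3 h lysis-buffer controls. Run in triplicate.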

The subject of series [1] is Pseudomonas aeruginosa. Nature of the series: Antibiofilm activity against Pseudomonas aeruginosa PA14 assessed as removal of biomass at 20 uM preincubated for 24 hrs measured after 2 hrs by SYTO/propidium iodide double-staining-based confocal laser scanning microscopic analysis relative to control. The class given is functional.
Series [2] concerns Pseudomonas aeruginosa. Nature of the series: Antibiofilm activity against Pseudomonas aeruginosa PA14 assessed as total live biofilm biomass eradication at 20 uM preincubated for 24 hrs measured after 2 hrs by SYTO/propidium iodide double-staining-based confocal laser scanning microscopic analysis relative to control. In kind it is functional.
In series [3] the test system is Pseudomonas aeruginosa. The series is described as follows: Effect on Pseudomonas aeruginosa PA14 assessed as dead cells at 20 uM preincubated for 24 hrs measured after 2 hrs (reference value: 4%). In kind it is organism-based.
Series [4] concerns Pseudomonas aeruginosa. Nature of the series: Inhibition of planktonic growth of Pseudomonas aeruginosa PA14 after 24 hrs by broth microdilution method. As to conditions: in vitro. In kind it is organism-based. The method in brief:
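Broth microdilution in polypropylene microtiter plates. Compounds added as DMSO solutions, inoculum 5×10^5 CFU/mL final, incubated 37 °C for 24 h. MIC taken as the lowest concentration with no visible growth.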
A general note: Dilution methods test growth across graded concentrations, often in twofold steps.

The test system of series [5] is Pseudomonas aeruginosa. The series is described as follows: Antibiofilm activity against Pseudomonas aeruginosa PA14 assessed as dispersion of bacteria from biofilms at 20 uM after 2 to 3 hrs. The class given is functional, organism-based. Summed up:
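PA14 biofilms grown 2 days in flow cells at 37°C, then exposed to 20 μM compound. Dispersed cells were collected from chamber effluent at set times, plated on Pseudomonas Isolation Agar and incubated at 37°C. CFU/mL was counted the next day, and fold-change in dispersed viable cells was calculated against untreated PA14 effluent.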

For a further series, the system named is HEK293. Nature of the series: Cytotoxicity against HEK293 cells assessed as reduction in cell viability at 5 to 40 uM after 24 hrs by LDH release assay. The class given is cell-based. As to conditions: human, hek293, 24 h. Summed up:
as §1
(In general: LDH leaks from cells whose membrane has failed.)

Series [6] relates to Pseudomonas aeruginosa. The series is described as follows: Antibiofilm activity against Pseudomonas aeruginosa PA14 assessed as dispersion of bacteria from biofilms at 20 uM after 18.5 hrs relative to control. In kind it is functional. Summed up:
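PA14 biofilms pre-grown 2 days at 37°C in flow cells, then treated with 20 μM compound. Dispersed cells collected from chamber effluent at set times, plated on Pseudomonas Isolation Agar at 37°C, counted next day as CFU/mL. Fold change in viable dispersed cells calculated against untreated PA14 biofilms.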

The subject of series [7] is Pseudomonas aeruginosa. The series is described as follows: Inhibition of planktonic growth of Pseudomonas aeruginosa PA14 assessed as reduction of colony forming units after 24 hrs. In kind it is organism-based. The method in brief:
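Overnight PA14 cultures were diluted 1:100 with or without compound (0–160 μM) and incubated 24 h. Samples were then 10-fold serially diluted and plated on LB agar, grown overnight at 37°C, and CFU were counted.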

The subject of series [8] is Pseudomonas aeruginosa. The series is described as follows: Antibiofilm activity against Pseudomonas aeruginosa PA14 assessed as removal of mature biofilm at 40 uM preincubated for 24 hrs measured after 2 hrs by SYTO/propidium iodide double-staining-based confocal laser scanning microscopic analysis relative to control. In kind it is functional.

Values after ≈ are worked out from the molar mass of the structure shown. Active and inactive are the calls of the source. The rule behind the calls is not given here.

With `CC1(C)CC(C(=O)N2CCN(c3cc4c(cc3F)c(=O)c(C(=O)O)cn4C3CC3)CC2)CC(C)(C)N1[O]`, the Activity result with RD was “Non-Toxic”; in the series with Pseudomonas aeruginosa [1], 37%; in the series with Pseudomonas aeruginosa [2], 41%; in the series with Pseudomonas aeruginosa [3] it was 6%; with HEK293, “Non-Toxic”. In the series on Pseudomonas aeruginosa [4], this compound showed an MIC of 312 µM (≈ 160 µg/mL). For the same compound, the outcome in the series with Pseudomonas aeruginosa [5] was Active.

Regarding `CON1C(C)(C)CC(C(=O)N2CCN(c3cc4c(cc3F)c(=O)c(C(=O)O)cn4C3CC3)CC2)CC1(C)C`, the Activity entry is listed as “Non-Toxic” in the series with RD; 17% with Pseudomonas aeruginosa [1]; 30% in the series with Pseudomonas aeruginosa [2]; 16% in the series with Pseudomonas aeruginosa [3]; “Non-Toxic” in the series with HEK293. In the series on Pseudomonas aeruginosa [4], this compound had an MIC greater than 303 µM. Besides, the “fold change (FC)” value in the series on Pseudomonas aeruginosa [6] amounted to 0.

Consider `CON1C(C)(C)c2ccc(C(=O)N3CCN(c4cc5c(cc4F)c(=O)c(C(=O)O)cn5C4CC4)CC3)cc2C1(C)C`, for which the Activity result in the series with RD is “Non-Toxic”; in the series on Pseudomonas aeruginosa [1] it was 53%; in the series with Pseudomonas aeruginosa [2], 54%; in the series with Pseudomonas aeruginosa [3], 2%; in the series with HEK293, “Non-Toxic”. For the same compound, the MIC was greater than 160 µM with Pseudomonas aeruginosa [7] and greater than 284 µM in the series on Pseudomonas aeruginosa [4].

Turning to `CC1(C)CC(C(=O)N2CCN(c3cc4c(cc3F)c(=O)c(C(=O)O)cn4C3CC3)CC2)C(C)(C)N1[O]` (stereo not drawn), the Activity was determined as 67% in the series with Pseudomonas aeruginosa [1], 67% in the series on Pseudomonas aeruginosa [2] and 0% in the series with Pseudomonas aeruginosa [3]. This compound also showed an MIC in the series with Pseudomonas aeruginosa [4] of 160 µM (≈ 79.9 µg/mL).

For the compound `CON1C(C)(C)CC(C(=O)N2CCN(c3cc4c(cc3F)c(=O)c(C(=O)O)cn4C3CC3)CC2)C1(C)C` (stereo not drawn), the Activity in the series with Pseudomonas aeruginosa [1] came out at 24%; in the series with Pseudomonas aeruginosa [2], 31%; in the series on Pseudomonas aeruginosa [3], 9%. Further, in the series with Pseudomonas aeruginosa [4], the MIC worked out at 311 µM (≈ 160 µg/mL).

In the case of `CC1(C)CC(N2CCN(c3cc4c(cc3F)c(=O)c(C(=O)O)cn4C3CC3)CC2)CC(C)(C)N1[O]`, the Activity is listed as 80% with Pseudomonas aeruginosa [2], 50% with Pseudomonas aeruginosa [3] and “<=95%” with Pseudomonas aeruginosa [8].

For the compound `O=C(O)c1cn(C2CC2)c2cc(N3CCNCC3)c(F)cc2c1=O` [CIPROFLOXACIN], in the series on Pseudomonas aeruginosa [4], the MIC is 0.5 µM (≈ 0.166 µg/mL).
